Published values gathered from unrelated publications.
Lines come from different studies, so protocols differ.
PIK3CA H1047L: Phosphatidylinositol 4,5-bisphosphate 3-kinase catalytic subunit alpha isoform (PIK3CA, Homo sapiens, UniProt P42336, H1047L)
PIK3CA E542K: Phosphatidylinositol 4,5-bisphosphate 3-kinase catalytic subunit alpha isoform (PIK3CA, Homo sapiens, UniProt P42336, E542K)
PIK3CA E545K: Phosphatidylinositol 4,5-bisphosphate 3-kinase catalytic subunit alpha isoform (PIK3CA, Homo sapiens, UniProt P42336, E545K)
PIK3CA M1043I: Phosphatidylinositol 4,5-bisphosphate 3-kinase catalytic subunit alpha isoform (PIK3CA, Homo sapiens, UniProt P42336, M1043I)
PIK3CA Q546K: Phosphatidylinositol 4,5-bisphosphate 3-kinase catalytic subunit alpha isoform (PIK3CA, Homo sapiens, UniProt P42336, Q546K)
PIK3CA I800L: Phosphatidylinositol 4,5-bisphosphate 3-kinase catalytic subunit alpha isoform (PIK3CA, Homo sapiens, UniProt P42336, I800L)
PIK3CA: Phosphatidylinositol 4,5-bisphosphate 3-kinase catalytic subunit alpha isoform (PIK3CA, Homo sapiens, UniProt P42336)
PIK3CA H1047Y: Phosphatidylinositol 4,5-bisphosphate 3-kinase catalytic subunit alpha isoform (PIK3CA, Homo sapiens, UniProt P42336, H1047Y)

C[C@H]1CCN(c2nccc(-c3cnn4ncccc34)n2)C1
remaining binding (PIK3CA H1047L; binding; 1 µM): 69%

c1cncc(-c2cccc(Nc3nccc(NC4CCCCC4)n3)c2)c1
remaining binding (PIK3CA E542K; binding; competition with immobilised ligand; 10 µM): 88%

CN(C)c1nccc(-c2cnc3ncccn23)n1
remaining binding (PIK3CA E545K; binding; 1 µM): 82%

CN1CCN(c2ccc(Nc3nccc(-c4ccccc4)n3)cc2C(F)(F)F)CC1
remaining binding (PIK3CA M1043I; binding; 10 µM): 92%

COc1cnc(Nc2cccc(S(N)(=O)=O)c2)nc1N1CCN(c2ccccc2)CC1
remaining binding (PIK3CA Q546K; binding; competition with immobilised ligand; 1 µM): 70%

COc1ccnn2ncc(-c3ccnc(N(C)C)n3)c12
remaining binding (PIK3CA I800L; binding; 1 µM): 94%

O=C(c1ccc(Nc2nccc(-c3cc4ccccc4s3)n2)cc1)N1CCC(N2CCCC2)CC1
remaining binding (Phosphatidylinositol 4,5-bisphosphate 3-kinase catalytic subunit alpha isoform (PIK3CA, Homo sapiens, UniProt P42336, E545A); binding; competition with immobilised ligand; 1 µM): 100%

CNC(=O)[C@@H]1CC[C@@H](n2c(-c3ccc4cnccc4c3)nc3ccc(C(=O)NCc4cccc(C(N)=O)c4)cc32)C1
remaining binding (PIK3CA I800L; binding; competition with immobilised ligand; 1 µM): 85%

O=C(NCC1CCOCC1)c1n[nH]cc1NC(=O)c1c(F)cccc1F
remaining binding (PIK3CA; binding; competition with immobilised ligand; 1 µM): 100%

O=C(c1ccc(Nc2ncc(Cl)c(-c3ccc(Cl)s3)n2)cc1)N1CCC(N2CCCC2)CC1
remaining binding (PIK3CA E545K; binding; competition with immobilised ligand; 1 µM): 70%

c1ccc(N2CCN(Cc3nc4ccccc4[nH]3)CC2)nc1
remaining binding (PIK3CA Q546K; cell-free assay; competition with immobilised ligand; 1 µM): 100%

CCN1CCN(Cc2ccc(C(=O)Nc3ccc(C)c(Oc4ccc5c(c4)CC(=O)N5)c3)cc2C(F)(F)F)CC1
remaining binding (PIK3CA; binding; competition with immobilised ligand; 1 µM): 86%

Cc1cc(-c2cc(C(F)(F)F)ccc2O[C@H]2C[C@@]2(CNS(=O)(=O)c2ccc([N+](=O)[O-])cc2)c2ccc(F)cc2F)[nH]n1
remaining binding (PIK3CA M1043I; cell-free assay; competition with immobilised ligand; 0.3 µM): 8.1%

CN1CCN(c2cnc3c(C4CCN(C(=O)c5ccc(OC(F)(F)F)cc5N)CC4)ncnc3c2)CC1
remaining binding (PIK3CA E542K; cell-free assay; competition with immobilised ligand; 1 µM): 100%

Nc1ncc2c(n1)-c1c([nH]c3ccc(C#CC4CC4)cc13)CCCC2
remaining binding (PIK3CA H1047L; binding; competition with immobilised ligand; 1 µM): 80%

CN(c1nccc(-c2cnn3ncccc23)n1)C1CC1
remaining binding (PIK3CA E545K; binding; 1 µM): 100%

COc1ncc2cc3ccccc3nc2c1C#N
remaining binding (PIK3CA; cell-free assay; competition with immobilised ligand; 5 µM): 100%

CN1CCN(c2ccc(Nc3nccc(-c4cccc([N+](=O)[O-])c4)n3)cc2C(F)(F)F)CC1
remaining binding (PIK3CA Q546K; binding; 10 µM): 37%

COc1cnc(Nc2cccc(S(N)(=O)=O)c2)nc1N1CCN(c2ccccc2)C(=O)C1
remaining binding (PIK3CA I800L; binding; competition with immobilised ligand; 1 µM): 59%

O=C(Nc1c[nH]nc1C(=O)NC1CCNCC1)c1cc(F)cc(F)c1
remaining binding (PIK3CA Q546K; binding; competition with immobilised ligand; 1 µM): 100%

O=C(NCCCN1CCOCC1)c1ccc(Nc2nccc(-c3cc4ccccc4s3)n2)cc1
remaining binding (PIK3CA Q546K; binding; competition with immobilised ligand; 1 µM): 81%

C[C@@H](c1ccc(-n2cnc3c(N)ncnc32)cc1)N1CCc2nn(C)c(Cc3ccccc3)c2C1=O
remaining binding (PIK3CA E542K; binding; competition with immobilised ligand; 0.1 µM): 83%

C=CC(=O)N1CCC(C(=O)NCC(=O)N2CCN(c3nc(-c4cnc(N)nc4C(F)F)nc(N4CCOCC4)n3)CC2)CC1
remaining binding (PIK3CA Q546K; binding; competition with immobilised ligand; 1 µM): 0%

CS(=O)(=O)CCNCc1ccc(-c2ccc3ncnc(Nc4ccc(OCc5cccc(F)c5)c(Cl)c4)c3c2)o1
remaining binding (PIK3CA; cell-free assay; competition with immobilised ligand; 0.1 µM): 98%

O=C(NCc1ncc(C(F)(F)F)cc1Cl)c1ccc2c(c1)C1(CCS(=O)(=O)CC1)[C@H](C1CC1)N2S(=O)(=O)c1ccc(F)cc1
remaining binding (PIK3CA H1047L; cell-free assay; competition with immobilised ligand; 1 µM): 77%

CN(C)c1ncc(F)c(-c2cnn3ncccc23)n1
remaining binding (PIK3CA H1047Y; binding; 1 µM): 100%

CN(c1ccnc(CNc2nc(Nc3ccc4c(c3)CC(=O)N4)ncc2C(F)(F)F)n1)S(C)(=O)=O
remaining binding (PIK3CA E545K; cell-free assay; competition with immobilised ligand; 1 µM): 100%

O=C(c1ccc(Nc2ncc(Cl)c(-c3cc4ccccc4s3)n2)cc1)N1CCC(N2CCCC2)CC1
remaining binding (PIK3CA H1047L; binding; competition with immobilised ligand; 1 µM): 80%

CS(=O)(=O)c1cc(C2(NC(=O)c3cncc4c3cnn4-c3ccc(F)cc3)CC2)ccn1
remaining binding (PIK3CA Q546K; cell-free assay; competition with immobilised ligand; 1 µM): 66%

F[C@@H]1CCN(c2nccc(-c3cnn4ncccc34)n2)C1
remaining binding (PIK3CA E545K; binding; 1 µM): 100%

NS(=O)(=O)c1cc(NC(=O)C2(c3ccccc3Cl)CC2)ccc1Oc1cccc(Cl)c1
remaining binding (PIK3CA H1047Y; cell-free assay; competition with immobilised ligand; 1 µM): 76%

c1cnn2ncc(-c3ccnc(N4CCC45COC5)n3)c2c1
remaining binding (PIK3CA Q546K; binding; 1 µM): 63%

CNCc1ccccc1-c1csc([C@H](C)Nc2nc(C)nc3cc(OC)c(OC)cc23)c1
remaining binding (PIK3CA I800L; cell-free assay; competition with immobilised ligand; 1 µM): 81%

Cc1ccc(NC(=O)c2ccc(CN3CCN(C)CC3)cc2)cc1Nc1nccc(-c2cccnc2)n1
remaining binding (PIK3CA; cell-free assay; competition with immobilised ligand; 0.1 µM): 100%

N[C@@H]1CCN(c2nccc(-c3cnn4ncccc34)n2)C1
remaining binding (PIK3CA E545K; binding; 1 µM): 100%

Nc1cnc(N2CCc3cc(S(=O)(=O)Nc4c(F)cc(Cl)cc4F)cc(N4CCCC4=O)c32)nc1
remaining binding (PIK3CA; cell-free assay; competition with immobilised ligand; 1 µM): 76%

O=C(NCCCN1CCOCC1)c1ccc(Nc2ncc(Cl)c(-c3ccc(Cl)s3)n2)cc1
remaining binding (PIK3CA M1043I; binding; competition with immobilised ligand; 1 µM): 100%
